This is a sample that favours compounds with a hit; in the whole collection about 2.8% have one here.
Measles CPE = protection of cells from measles virus; protection (pct of control), % at 4 µM; AID 841; Measles virus-infected cells, CPE protection, absorbance; 140,000 tested, 1.5% active; in the data active = protection mostly above about 24%, no sharp cut-off; inactive = mostly below about 26%
NPY2 pot ag = potentiators or agonists of human neuropeptide Y receptor Y2. P49146. cells expressing NPY-Y2, potentiator/agonist read-out. activation, % at 3.6 µM. 220,000 tested, 0.45% active. AID 1359; in the data active = activation above about 27%;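 note: cells stimulated with NPY near EC25 plus isoproterenol at EC100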
NPY-Y1 antag = NPY-Y1 (human) receptor antagonism. 200,000 tested, 1% active. P25929. HEK293-CNG Y1 cells, membrane potential fluorescence; NPY at EC95, then isoproterenol. inhibition, % at 3.6 µM;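 active = inhibition above the campaign mean inhibition of all tested compounds plus 3 SD, cut at about 20% in these data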
Target sequence (P25929 whole entry, looked up): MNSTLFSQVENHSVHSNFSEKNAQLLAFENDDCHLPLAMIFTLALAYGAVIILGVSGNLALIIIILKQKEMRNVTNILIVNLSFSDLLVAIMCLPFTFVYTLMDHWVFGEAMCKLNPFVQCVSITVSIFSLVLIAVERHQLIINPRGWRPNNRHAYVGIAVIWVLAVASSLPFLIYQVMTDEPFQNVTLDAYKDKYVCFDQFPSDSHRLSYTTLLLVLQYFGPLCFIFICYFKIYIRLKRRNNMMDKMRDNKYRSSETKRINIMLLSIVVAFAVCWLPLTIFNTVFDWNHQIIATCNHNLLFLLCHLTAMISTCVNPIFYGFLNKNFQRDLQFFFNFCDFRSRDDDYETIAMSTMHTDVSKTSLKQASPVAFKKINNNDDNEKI
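Test system – HEK293 Y1/CNG channel cell line · Also added – NPY agonist 25 nM, then isoproterenol 1 µM plus Ro 20-1724 25 µM · Compound dosing – one concentration, 3.6 µM, in 0.4% DMSO · Schedule – compound incubation 1 h at room temperature, readout 45 min post-stimulation · Technique – fluorescence, membrane potential probe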
NPY1 pot ag = potentiates or activates human NPY-Y1 receptor. NPY-Y1 expressing cells, potentiator/agonist activation. activation, % at 3.6 µM. 220,000 tested, 0.37% active. AID 1304; in the data active = activation above about 33%, passing the limit was not always enough;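 note: cells stimulated with NPY at EC10 then isoproterenol at EC100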
Rad51 HR inh = blocks human Rad51 in homologous recombination | 200,000 tested, 0.085% active | AID 1385 | Q06609 | hRad51 DNA strand exchange, fluorescence dequenching | inhibition, % at 10 µM;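 active = inhibition above 40% at the single screening dose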
Target sequence (Q06609 whole entry, looked up): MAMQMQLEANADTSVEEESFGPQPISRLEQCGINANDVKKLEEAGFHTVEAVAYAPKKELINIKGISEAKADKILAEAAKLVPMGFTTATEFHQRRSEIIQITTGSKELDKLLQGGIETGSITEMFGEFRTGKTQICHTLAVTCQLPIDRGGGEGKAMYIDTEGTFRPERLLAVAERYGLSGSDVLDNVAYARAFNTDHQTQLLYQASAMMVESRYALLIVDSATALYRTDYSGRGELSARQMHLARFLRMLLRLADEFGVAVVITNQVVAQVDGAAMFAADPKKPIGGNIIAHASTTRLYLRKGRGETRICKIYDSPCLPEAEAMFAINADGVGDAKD
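System: hRad51 filaments on single-stranded DNA; reagent: Fluorescein- and BHQ1-tagged 47-mer duplex; compound dosing: one concentration, 10 µM final; timing: filaments 15 min 37 °C, then compound 30 min; measured by: fluorescein emission 520 nm, excitation 485 nm; benchmarks: per-plate controls and blanks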
NPY Y2 blocker = antagonists of human neuropeptide Y receptor Y2; inhibition, % at 2.7 µM; NPY-Y2 expressing cells, antagonist mode; 140,000 tested, 0.99% active; P49146; in the data active = inhibition above about 17%
Each line names hits and unclear results; the compound was inactive in the other large screens.

CCn1nnnc1SCC(=O)N1c2ccccc2Sc2ccccc21	Measles CPE 28
CC(C)(C)n1nnnc1C(c1cccc(C(F)(F)F)c1)N1CCOCC1 (centres undefined)	Measles CPE 27.4
COC(=O)C1=C(Nc2ccc(C)cc2)C=C(C)C(C(=O)OC)C1c1ccc(OC)cc1 (centres undefined)	NPY-Y1 antag 29.5, NPY Y2 blocker 23.1
NNC(=O)c1cc2sccc2s1	none (no result: Measles CPE, NPY-Y1 antag, NPY Y2 blocker)
COc1cc2c(cc1NC(=O)c1ccccc1F)CCCC2	none
Cc1c(NC(=O)c2cccs2)cccc1-c1nc2ccccc2s1	NPY2 pot ag 27, NPY1 pot ag 46
CCOc1ccc(NC(=O)Nc2cccn(Cc3ccccc3)c2=O)cc1	Rad51 HR inh 41 (no result: Measles CPE, NPY Y2 blocker)
CN(CC(CC(=O)Nc1nncs1)c1ccccc1)S(=O)(=O)c1ccccc1 (centres undefined)	none
COc1cc2c(cc1OC)-c1cc(NC3CCCCCCC3)nc(=O)n1CC2	NPY-Y1 antag 64, NPY Y2 blocker 72
CCC(Oc1nc2ccccc2nc1-c1ccccc1NC(C)=O)C(=O)c1ccccc1 (centres undefined)	NPY-Y1 antag 32.9, NPY Y2 blocker 19.7
COc1ccc(CCNC(=O)C2CC2)cc1OC	Measles CPE 46
COc1cccc(CNC(=O)Cc2c(C(=O)O)[nH]c3ccccc23)c1	none
COC(=O)CNC(c1ccccc1)c1cc(C)ccc1NC(=O)c1cccc(Cl)c1 (centres undefined)	NPY-Y1 antag 28.4, NPY Y2 blocker 17.2
CC(=O)c1sc(NC(=O)CCCOc2ccc(Cl)cc2)nc1C	none (no result: Measles CPE, NPY Y2 blocker)
O=C(O)CC(=O)Nc1cc(Cl)ccc1O	none
O=C(O)/C=C\C(=O)Nc1ccccc1C(=O)N1CCN(c2ccc(Cl)cc2)CC1	NPY2 pot ag 31.2, NPY1 pot ag 90.7
CCOC(=O)c1c(N2C(=O)Nc3ccccc3N2O)sc2c1CCCC2	none
COC(=O)C1(C)Nc2ccccc2C(=O)N1c1ccccc1C (centres undefined)	Measles CPE 40.6
CCOC(=O)c1c(NC(=O)CSc2nnc(C)c(=O)[nH]2)sc2c1CCCC2	none
Cc1c(C(=O)N(C)Cc2ccccc2)oc2ccc(S(=O)(=O)N3CCCC3)cc12	Measles CPE 80.6
Cc1nnc(NC(=O)c2ccccc2Oc2ccccc2)s1	none (no result: Measles CPE, NPY Y2 blocker)
COC(=O)c1c(NC(=O)c2c(-c3ccccc3Cl)noc2C)sc2c1CCC2	NPY-Y1 antag 37, NPY Y2 blocker 23 (no result: Rad51 HR inh)
Cc1ccc(CNC(=O)/C(C#N)=C/c2ccc(C)s2)cc1	Measles CPE 20
CCOC(=O)Cn1nc(-c2ccccc2)nc1-c1ccccc1	none
COc1ccc(S(=O)(=O)N2CCN(C(=O)c3ccco3)CC2)cc1OC	Measles CPE 57
Cc1ccc(-c2nnc3n2CCCCC3)cc1	Measles CPE 28.9
CCOC(=O)N1CCC(N2C(=O)c3ccccc3C2Nc2ccc(C)cc2)CC1 (centres undefined)	Measles CPE 36.2
Clc1ccc(-c2nc(-c3cc4cc(Cl)ccc4o3)cs2)cc1	none (no result: Measles CPE, NPY-Y1 antag, NPY Y2 blocker)
Cc1ccc(NC(=S)N/N=C/c2ccc(Cl)c([N+](=O)[O-])c2)cc1	none
C=CCN1C(=O)/C(=C2/Sc3ccccc3N2C)SC1=Nc1c(C)n[nH]c1C	none
Fc1ccc(/C=N/NC(=S)Nc2ccc(Cl)cc2)cc1F	none
O=C(NCCCN1CCCC1=O)c1ccc2c(=O)n(-c3ccccc3F)c(=S)[nH]c2c1	none (no result: Measles CPE, NPY Y2 blocker)
COc1ccc(N(CC(=O)N2CCc3ccccc3C2)S(C)(=O)=O)cc1OC	none
COc1ccc(-n2c3c(c(=O)[nH]c2=O)C(NC(=O)c2ccncc2)(C(F)(F)F)C(=O)N3)cc1 (centres undefined)	none (no result: Measles CPE, NPY Y2 blocker)
CC(C)OC(=O)c1ccc(Cn2nnc3ccccc3c2=O)cc1	Measles CPE 38.7
COC(=O)c1cc2n(n1)CCN(Cc1ccc(F)cc1)C2=O	Rad51 HR inh 45.6
CN1CCCC(CC2Oc3ccccc3Sc3ccccc32)C1 (centres undefined)	none (no result: Rad51 HR inh)
CCC(=O)N1CCN(c2ccccc2NC(=O)c2cccc(C)c2)CC1	none
COc1ccc(-c2ccc(=O)n(Cc3cc(=O)n4ccccc4n3)n2)cc1	Measles CPE 32.1
CCOC(=O)C1CCCN(CC(O)COc2ccc(OC)cc2C(C)(C)C)C1 (centres undefined)	NPY2 pot ag 48.8, NPY1 pot ag 41.2
CCC(=O)c1ccc(N2CCN(C(=O)c3ccc(F)cc3)CC2)c(F)c1	none (no result: Measles CPE, NPY Y2 blocker)
Cc1ccc(SCc2[nH]nc3c2C(c2ccco2)C(C#N)=C(N)O3)cc1 (centres undefined)	NPY-Y1 antag 106, NPY Y2 blocker 127
C/C(N)=C(/C#N)C(=O)CSc1ncnc2ccccc12	NPY2 pot ag 97.7, NPY1 pot ag 94.2
Cc1cccc(-c2nnn(Cc3nnc(NC(=O)c4ccccc4)s3)n2)c1	Rad51 HR inh 88
Cc1nn(C)c(C(=O)Sc2cccc(Cl)c2)c1[N+](=O)[O-]	none (no result: Measles CPE, NPY-Y1 antag, NPY Y2 blocker)
CC(=O)Nc1ccc(-c2csc(NC(=O)CCCc3cccs3)n2)cc1	Measles CPE 110.2
CCOC(=O)c1c(NC(=O)c2cc(-c3ccc(O)cc3)on2)sc(C(C)=O)c1C	none (no result: Rad51 HR inh)
CCCOc1ccc(N2CC(C(=O)NCCc3ccc(OC)c(OC)c3)CC2=O)cc1 (centres undefined)	none (no result: Measles CPE, Rad51 HR inh, NPY Y2 blocker)
O=C(c1ccc(COCC(F)(F)F)o1)N1CCCC1	none (no result: Measles CPE, NPY Y2 blocker)
O=[N+]([O-])c1ccc(N2CCN(CCOc3nonc3-c3ccccc3)CC2)c(Cl)c1	Measles CPE 38.3
Cc1c(C(=O)NCCCN2CCOCC2)oc2ccc(S(=O)(=O)N3CCOCC3)cc12	none (no result: Measles CPE, NPY Y2 blocker)
COC(=O)[C@@]1(Cc2ccccc2)[C@H]2c3cc(C(=O)N4CCCC4)n(Cc4ccsc4Br)c3C[C@H]2CN1C(=O)c1ccccc1	NPY-Y1 antag 49, NPY Y2 blocker 23
CCOc1ccc(-n2c(SCc3ccc(C#N)cc3)nnc2-c2cccnc2)cc1	NPY-Y1 antag 44.6, NPY Y2 blocker 25.6
COc1cccc(N(CC(=O)Nc2cccc(C(C)=O)c2)S(C)(=O)=O)c1	none
CCOC(=O)N1CCN(C(=O)CSCC(=O)N=c2sc3ccccc3n2C)CC1	Rad51 HR inh 104.8
O=C(OCCN1C(=O)c2ccccc2C1=O)c1cc(S(=O)(=O)N2CCOCC2)ccc1Cl	Measles CPE 74.0
O=C(C[n+]1ccccc1)N/N=C/c1ccc(F)cc1	none (no result: Measles CPE, NPY Y2 blocker)

Screens from PubChem BioAssay.
